Reference: ChEMBL document CHEMBL1153955, “Indolylarylsulfones bearing natural and unnatural amino acids. Discovery of potent inhibitors of HIV-1 non-nucleoside wild type and resistant mutant strains reverse transcriptase and coxsackie B4 virus” (J Med Chem, 2009)

How the values were obtained:
[1] = tested on: Respiratory syncytial virus; test: Antiviral activity against RSV Long in human HeLa cells assessed as protection against virus-induced cytopathicity; type: functional, organism-based
Outline: (§1)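 Confluent cell monolayers inoculated with 100 CCID₅₀ virus. After 1-2 h adsorption, residual virus removed and cultures incubated with varying compound concentrations. Cytopathicity scored once it reached completion in untreated infected controls. EC₅₀ = dose reducing virus-induced cytopathogenicity by 50%.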

[2] = tested on: Vesicular stomatitis virus; test: Antiviral activity against VSV in human HeLa cells assessed as protection against virus-induced cytopathicity; type: functional, organism-based
[3] = tested on: Human immunodeficiency virus 1; test: Antiviral activity against HIV1 3B in human CEM cells assessed as protection against virus-induced cytopathicity after 4 days; type: functional, organism-based; conditions: Human immunodeficiency virus 1, 3B, CCRF-CEM, 96 h
Outline: (§2)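 CEM cells (~3 × 10⁵ cells/mL) infected with ~100 CCID₅₀ per mL of HIV-1 (IIIB) or HIV-2 (ROD), then seeded into wells containing compound dilutions. After 4 days at 37 °C, syncytium (giant cell) formation was examined microscopically. EC₅₀ = concentration protecting CEM cells from HIV cytopathicity by 50%.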

[4] = tested on: Human immunodeficiency virus 2; test: Antiviral activity against HIV2 ROD in human CEM cells assessed as protection against virus-induced cytopathicity after 4 days; type: functional, organism-based; conditions: Human immunodeficiency virus 2, ROD, CCRF-CEM, 96 h; outline: as §2
[5] = tested on: L1210; test: Antiproliferative activity against mouse L1210 cells after 2 days; type: cell-based; conditions: L1210, 48 h
Outline: (§3)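 Cells seeded at 5 × 10⁴ to 7.5 × 10⁴ cells/200 µL with or without serial compound dilutions; incubated at 37 °C for 2 days (L1210) or 3 days (Molt4/C8, CEM). Cell numbers counted with a Coulter counter. CC₅₀ = concentration reducing proliferation by 50% versus untreated controls, read from plots of cell number (% of control) against concentration. Means of at least two independent experiments.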

[6] = Antiproliferative activity against human Molt4/C8 cells after 3 days; type: cell-based; conditions: MOLT-4, 72 h; outline: as §3
[7] = tested on: CCRF-CEM; test: Antiproliferative activity against human CEM cells after 3 days; type: cell-based; conditions: 72 h; outline: as §3
[8] = tested on: Human immunodeficiency virus 1; test: Antiviral activity against HIV1 with reverse transcriptase L100I mutation in human CEM cells assessed as protection against virus-induced cytopathicity; type: functional, organism-based; conditions: Human immunodeficiency virus 1, CCRF-CEM
Outline: (§4)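 CEM cells (~3 × 10⁵ cells/mL) were infected with ~100 CCID₅₀ virus per mL and seeded with serial compound dilutions. After 4 days at 37 °C, syncytium (giant cell) formation was scored microscopically. EC₅₀ is the concentration giving 50% protection against virus cytopathicity.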

[9] = tested on: Human immunodeficiency virus 1; test: Antiviral activity against HIV1 with reverse transcriptase K103N mutation in human CEM cells assessed as protection against virus-induced cytopathicity; type: functional, organism-based; conditions: Human immunodeficiency virus 1, CCRF-CEM; outline: as §4
[10] = tested on: Human immunodeficiency virus 1; test: Antiviral activity against HIV1 with reverse transcriptase Y181C mutation in human CEM cells assessed as protection against virus-induced cytopathicity; type: functional, organism-based; conditions: Human immunodeficiency virus 1, CCRF-CEM; outline: as §4
[11] = tested on: Human immunodeficiency virus 1; test: Antiviral activity against HIV1 with reverse transcriptase Y181I mutation in human CEM cells assessed as protection against virus-induced cytopathicity; type: functional, organism-based; conditions: Human immunodeficiency virus 1, CCRF-CEM; outline: as §4
[12] = tested on: Human immunodeficiency virus 1; test: Antiviral activity against HIV1 with reverse transcriptase Y188L mutation in human CEM cells assessed as protection against virus-induced cytopathicity; type: functional, organism-based; conditions: Human immunodeficiency virus 1, CCRF-CEM; outline: as §4
[13] = target: Human immunodeficiency virus type 1 reverse transcriptase (Human immunodeficiency virus 1, UniProt Q72547); test: Inhibition of HIV1 reverse transcriptase p66/p51; conditions: read-out: IC50
[14] = target: Human immunodeficiency virus type 1 reverse transcriptase (Human immunodeficiency virus 1, UniProt Q72547, L100I); test: Inhibition of HIV1 reverse transcriptase p66/p51 L100I mutant; conditions: read-out: IC50
Outline: (§5)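 Substrate was 0.5 µg poly(rA)/oligo(dT) 10:1 (0.3 µM 3′-OH ends) with 10 µM [³H]dTTP, at 37 °C. Acid-precipitable radioactivity was counted on GF/C filters after TCA washes.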

[15] = target: Human immunodeficiency virus type 1 reverse transcriptase (Human immunodeficiency virus 1, UniProt Q72547, K103N); test: Inhibition of HIV1 reverse transcriptase p66/p51 K103N mutant; conditions: read-out: IC50; outline: as §5
[16] = target: Human immunodeficiency virus type 1 reverse transcriptase (Human immunodeficiency virus 1, UniProt Q72547, Y181I); test: Inhibition of HIV1 reverse transcriptase p66/p51 Y181I mutant; conditions: read-out: IC50; outline: as §5
[17] = Cytotoxicity against human HeLa cells assessed as drug level causing microscopically detectable alteration of normal cell morphology after 3 days; type: cell-based
Outline: (§6)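 Serial compound dilutions added to confluent HeLa or Vero monolayers. MCC = minimum concentration causing microscopically detectable alteration of cell morphology after 3 days of incubation.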

[18] = Cytotoxicity against african green monkey Vero cells assessed as drug level causing microscopically detectable alteration of normal cell morphology after 3 days; type: cell-based; conditions: chlorocebus sabaeus; outline: as §6
[19] = tested on: Coxsackievirus B4; test: Antiviral activity against Coxsackievirus B4 in human HeLa cells assessed as protection against virus-induced cytopathicity; type: functional, organism-based; conditions: Enterovirus B; outline: as §1
[20] = tested on: Coxsackievirus B4; test: Antiviral activity against Coxsackievirus B4 in african green monkey Vero cells assessed as protection against virus-induced cytopathicity; type: functional, organism-based; conditions: Enterovirus B; outline: as §1
[21] = tested on: Human respirovirus 3; test: Antiviral activity against Parainfluenza virus type 3 in african green monkey Vero cells assessed as protection against virus-induced cytopathicity; type: functional, organism-based; conditions: Human respirovirus 3, Vero; outline: as §1
[22] = tested on: Mammalian orthoreovirus 1; test: Antiviral activity against Reovirus 1 in african green monkey Vero cells assessed as protection against virus-induced cytopathicity; type: functional, organism-based; conditions: Mammalian orthoreovirus 1, Vero; outline: as §1
[23] = tested on: Sindbis virus; test: Antiviral activity against Sindbis virus in african green monkey Vero cells assessed as protection against virus-induced cytopathicity; type: functional, organism-based; outline: as §1
[24] = tested on: Punta Toro virus; test: Antiviral activity against Punta Toro virus in african green monkey Vero cells assessed as protection against virus-induced cytopathicity; type: functional, organism-based; outline: as §1
[25] = Cytotoxicity against human HEL cells assessed as drug level causing microscopically detectable alteration of normal cell morphology after 3 days; type: cell-based
[26] = tested on: Human alphaherpesvirus 1; test: Antiviral activity against HSV1 KOS in human HEL cells assessed as protection against virus-induced cytopathicity; type: functional, organism-based; conditions: Human alphaherpesvirus 1, KOS
[27] = tested on: Human alphaherpesvirus 2; test: Antiviral activity against HSV2 G in human HEL cells assessed as protection against virus-induced cytopathicity; type: functional, organism-based; conditions: Human alphaherpesvirus 2, strain G; outline: as §1
[28] = tested on: Vaccinia virus; test: Antiviral activity against Vaccinia virus Lederle in human HEL cells assessed as protection against virus-induced cytopathicity; type: functional, organism-based; conditions: Orthopoxvirus vaccinia
[29] = tested on: Vesicular stomatitis virus; test: Antiviral activity against VSV in human HEL cells assessed as protection against virus-induced cytopathicity; type: functional, organism-based
[30] = tested on: Human alphaherpesvirus 1; test: Antiviral activity against thymidine kinase deficient and acyclovir resistant HSV1 KOS in human HEL cells assessed as protection against virus-induced cytopathicity; type: functional, organism-based; conditions: Human alphaherpesvirus 1, KOS
[31] = Cytotoxicity against MDCK cells assessed as drug level causing microscopically detectable alteration of normal cell morphology; type: cell-based, Canis lupus familiaris; conditions: dog
[32] = Cytotoxicity against MDCK cells by MTS assay; type: cell-based, Canis lupus familiaris; conditions: dog
[33] = tested on: Influenza A virus; test: Antiviral activity against influenza H1N1 virus in MDCK cells assessed as reduction of virus-induced cytopathicity by visual cytopathic effect scoring method; type: functional, organism-based
[34] = tested on: Influenza A virus; test: Antiviral activity against influenza H1N1 virus in MDCK cells assessed as reduction of virus-induced cytopathicity by MTS method; type: functional, organism-based; conditions: Influenza A virus, H1N1, MDCK
[35] = tested on: Influenza A virus H3N2; test: Antiviral activity against influenza H3N2 virus in MDCK cells assessed as reduction of virus-induced cytopathicity by visual cytopathic effect scoring method; type: functional, organism-based
[36] = tested on: Influenza A virus H3N2; test: Antiviral activity against influenza H3N2 virus in MDCK cells assessed as reduction of virus-induced cytopathicity by MTS method; type: functional, organism-based
[37] = tested on: Influenza B virus; test: Antiviral activity against influenza B virus in MDCK cells assessed as reduction of virus-induced cytopathicity by visual cytopathic effect scoring method; type: functional, organism-based
[38] = tested on: Influenza B virus; test: Antiviral activity against influenza B virus in MDCK cells assessed as reduction of virus-induced cytopathicity by MTS method; type: functional, organism-based
[39] = Cytotoxicity against feline CRFK cells by MTS assay; type: cell-based, Felis catus; conditions: cat
[40] = tested on: Feline coronavirus; test: Antiviral activity against Feline coronavirus in feline […] cells assessed as inhibition of virus-induced cytopathicity; type: functional, organism-based; conditions: Alphacoronavirus 1
[41] = tested on: Felid alphaherpesvirus 1; test: Antiviral activity against Feline herpesvirus in feline […] cells assessed as inhibition of virus-induced cytopathicity; type: functional, organism-based

Structure (SMILES): Cc1cc(C)cc(S(=O)(=O)c2c(C(=O)NC(C)C(N)=O)[nH]c3ccc(Cl)cc23)c1 (stereo unspecified)
- EC50 [1]: > 100 µM
- EC50 [2]: > 100 µM
- EC50 [3]: 0.0016 µM
- EC50 [4]: > 10 µM
- IC50 [5]: 12 µM
- IC50 [6]: 3.8 µM
- IC50 [7]: 11 µM
- IC50 [8]: 0.009 µM
- IC50 [9]: 0.014 µM
- IC50 [10]: 0.096 µM
- IC50 [11]: > 1 µM
- IC50 [12]: 0.66 µM
- IC50 [13]: 0.02 µM
- IC50 [14]: 0.112 µM
- IC50 [15]: 0.19 µM
- IC50 [16]: 2.49 µM
- MCC at 72 h [17]: 100 µM
- MCC at 72 h [18]: 100 µM
- EC50 [19]: 6 µM
- EC50 [20]: > 20 µM
- EC50 [21]: > 20 µM
- EC50 [22]: > 20 µM
- EC50 [23]: > 20 µM
- EC50 [24]: > 20 µM
- MCC at 72 h [25]: > 100 µM
- EC50 [26]: > 100 µM
- EC50 [27]: > 100 µM
- EC50 [28]: > 100 µM
- EC50 [29]: > 100 µM
- EC50 [30]: > 100 µM
- MCC [31]: 20 µM
- CC50 [32]: 16 µM
- EC50 [33]: > 4 µM
- EC50 [34]: > 4 µM
- EC50 [35]: > 4 µM
- EC50 [36]: > 4 µM
- EC50 [37]: > 4 µM
- EC50 [38]: > 4 µM
- CC50 [39]: 39.3 µM
- EC50 [40]: > 20 µM
- EC50 [41]: > 20 µM

Structure (SMILES): O=C1Nc2ccc(Cl)cc2[C@@](C#CC2CC2)(C(F)(F)F)O1 [EFAVIRENZ]
- IC50 [8]: 0.022 µM
- IC50 [9]: 0.13 µM
- IC50 [10]: 0.16 µM
- IC50 [11]: 0.012 µM
- IC50 [12]: 0.76 µM
